From ChEMBL document CHEMBL2146464, “Structure-activity relationship study of nitrosopyrimidines acting as antifungal agents” (Bioorg Med Chem, 2012)
Values after ≈ are worked out from the molar mass of the structure shown. Active and inactive are the calls of the source. The rule behind the calls is not given here.

Tests used:
Candida albicans [1] = assay: Antifungal activity against Candida albicans ATCC 10231 assessed as growth inhibition at 3.9 ug/mL after 24 hrs by microplate reader analysis; assay type: functional; settings: ATCC 10231, 24 h, read-out: GI
Outline: (§1)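 96-well RPMI-1640 wells with compound at final 250–0.98 µg/mL (DMSO ≤1%). Inoculum 100 µL, 1–5 × 10³ CFU/mL, 200 µL final. Each well includes growth (DMSO, no compound) and sterility controls. % inhibition = 100 − (CTW−SCW)/(GCW−SCW) × 100, run in duplicate.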

Nannizzia gypsea = assay: Antifungal activity against Microsporum gypseum CCC 115 at 0.98 to 250 ug/mL by NCCLS broth microdilution method; assay type: functional, organism-based
Outline: (§2)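 MIC by broth microdilution per NCCLS M27-A3/M38-A2 in RPMI-1640 buffered to pH 7.0 with MOPS. Twofold dilutions from 250–0.98 µg/mL, final DMSO ≤1%. Inoculum 1–5 × 10³ CFU/mL. Incubated in a moist dark chamber, 30 °C for Aspergillus and 28–30 °C for dermatophytes. Read visually when control growth allowed. Endpoint is the lowest concentration giving total inhibition of visible growth (MIC100).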

Candida albicans [2] = assay: Antifungal activity against Candida albicans ATCC 10231 assessed as growth inhibition at 250 ug/mL after 24 hrs by microplate reader analysis; assay type: functional; settings: ATCC 10231, 24 h, read-out: GI; outline: as §1
Candida albicans [3] = assay: Antifungal activity against Candida albicans ATCC 10231 assessed as growth inhibition at 15.6 ug/mL after 24 hrs by microplate reader analysis; assay type: functional; settings: ATCC 10231, 24 h, read-out: GI; outline: as §1
Candida tropicalis [4] = assay: Fungicidal activity against Candida tropicalis after 48 hrs by agar plate dilution method; assay type: functional
Outline: (§3)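 MFC: after the microdilution MIC, material from each clear well was plated onto RPMI-1640 agar buffered with MOPS. Plates incubated at 30 °C and read after 48 h. MFC is the lowest concentration giving total inhibition of visible growth.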

Candida albicans [5] = assay: Antifungal activity against Candida albicans ATCC 10231 assessed as growth inhibition at 7.8 ug/mL after 24 hrs by microplate reader analysis; assay type: functional; settings: ATCC 10231, 24 h, read-out: GI; outline: as §1
Trichophyton rubrum [6] = assay: Antifungal activity against Trichophyton rubrum CCC 110 by NCCLS broth microdilution method; assay type: functional; settings: read-out: MIC100; outline: as §2
Aspergillus fumigatus = assay: Antifungal activity against Aspergillus fumigatus ATCC 26934 at 0.98 to 250 ug/mL by NCCLS broth microdilution method; assay type: functional, organism-based; outline: as §2
Candida albicans [7] = assay: Antifungal activity against Candida albicans ATCC 10231 assessed as growth inhibition at 125 ug/mL after 24 hrs by microplate reader analysis; assay type: functional; settings: ATCC 10231, 24 h, read-out: GI; outline: as §1
Candida tropicalis [8] = assay: Antifungal activity against Candida tropicalis after 48 hrs by NCCLS broth microdilution method; assay type: functional; settings: read-out: MIC100
Outline: (§4)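 Yeast MIC by NCCLS M27-A3 broth microdilution in RPMI-1640 buffered to pH 7.0 with MOPS. Twofold dilutions of 250–0.98 µg/mL, final DMSO ≤1%. Inoculum 1–5 × 10³ CFU/mL. Incubated at 30 °C in a moist dark chamber. Read visually at 48 h. MIC100 is the lowest concentration with no visible growth versus drug-free control.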

Aspergillus flavus = assay: Antifungal activity against Aspergillus flavus ATCC 9170 at 0.98 to 250 ug/mL by NCCLS broth microdilution method; assay type: functional, organism-based; outline: as §2
[9] = system: Trichophyton mentagrophytes; assay: Antifungal activity against Trichophyton mentagrophytes ATCC 9972 by NCCLS broth microdilution method; assay type: functional; settings: read-out: MIC100; outline: as §2
Cryptococcus neoformans [10] = assay: Antifungal activity against Cryptococcus neoformans ATCC 32264 after 48 hrs by microplate reader analysis; assay type: functional; settings: ATCC 32264, 48 h
Outline: (§5)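 Microplate growth-inhibition assay in RPMI-1640, compound at final 250–0.98 µg/mL (DMSO ≤1%). Inoculum 1–5 × 10³ CFU/mL. Sterility and DMSO growth controls included. Percent inhibition is computed from blank-corrected OD relative to the growth control, tested in duplicate.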

[11] = Acute toxicity in bony fish assessed as mortality at 35 ug/mL after 96 hrs; settings: actinopterygii; read-out: Activity
Outline: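 Guppy (Poecilia reticulata) acute static exposure: 10 fish per concentration in 2 L wide-mouthed jars holding the test solution. Compounds were added from […] to give the final concentrations. Dead fish were counted and removed every 24 h, with general condition noted; percentage mortality was scored at 96 h. Two experiments, each in triplicate.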

Candida tropicalis [12] = assay: Antifungal activity against Candida tropicalis assessed as growth inhibition at 250 ug/mL by microplate reader analysis; assay type: functional; settings: read-out: GI
Candida albicans [13] = assay: Antifungal activity against Candida albicans ATCC 10231 assessed as growth inhibition at 62.5 ug/mL after 24 hrs by microplate reader analysis; assay type: functional; settings: ATCC 10231, 24 h, read-out: GI; outline: as §1
Cryptococcus neoformans [14] = assay: Antifungal activity against Cryptococcus neoformans ATCC 32264 assessed as growth inhibition at 250 ug/mL after 48 hrs by microplate reader analysis; assay type: functional; settings: ATCC 32264, 48 h, read-out: GI; outline: as §5
Trichophyton rubrum [15] = assay: Fungicidal activity against Trichophyton rubrum CCC 110 at 0.98 to 250 ug/mL after 48 hrs by agar plate dilution method; assay type: functional, organism-based
Outline: (§6)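 Samples from each clear well of the MIC broth microdilution tray were plated onto RPMI-1640 agar buffered with MOPS. That tray had compounds twofold diluted in RPMI (pH 7.0, MOPS) from 250–0.98 µg/mL with inoculum of 1–5 × 10³ CFU/mL, incubated at 28–30 °C for dermatophytes. Plates were incubated at 30 °C and read at 48 h. MFC was taken as the lowest concentration giving total inhibition of visible growth.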

Candida tropicalis [16] = assay: Antifungal activity against Candida tropicalis assessed as growth inhibition at 7.8 ug/mL by microplate reader analysis; assay type: functional; settings: read-out: GI
Candida tropicalis [17] = assay: Antifungal activity against Candida tropicalis assessed as growth inhibition at 125 ug/mL by microplate reader analysis; assay type: functional; settings: read-out: GI
Cryptococcus neoformans [18] = assay: Antifungal activity against Cryptococcus neoformans ATCC 32264 assessed as growth inhibition at 15.6 ug/mL after 48 hrs by microplate reader analysis; assay type: functional; settings: ATCC 32264, 48 h, read-out: GI; outline: as §5
Candida tropicalis [19] = assay: Antifungal activity against Candida tropicalis assessed as growth inhibition at 15.6 ug/mL by microplate reader analysis; assay type: functional; settings: read-out: GI
Candida tropicalis [20] = assay: Antifungal activity against Candida tropicalis assessed as growth inhibition at 3.9 ug/mL by microplate reader analysis; assay type: functional; settings: read-out: GI
[21] = system: Trichophyton mentagrophytes; assay: Fungicidal activity against Trichophyton mentagrophytes ATCC 9972 at 0.98 to 250 ug/mL after 48 hrs by agar plate dilution method; assay type: functional, organism-based; outline: as §6
Candida tropicalis [22] = assay: Antifungal activity against Candida tropicalis assessed as growth inhibition at 62.5 ug/mL by microplate reader analysis; assay type: functional; settings: read-out: GI
Candida albicans [23] = assay: Antifungal activity against Candida albicans ATCC 10231 after 48 hrs by NCCLS broth microdilution method; assay type: functional; settings: ATCC 10231, 48 h, read-out: MIC100; outline: as §4
Aspergillus niger = assay: Antifungal activity against Aspergillus niger ATCC 9029 at 0.98 to 250 ug/mL by NCCLS broth microdilution method; assay type: functional, organism-based; outline: as §2
Candida tropicalis [24] = assay: Antifungal activity against Candida tropicalis by microplate reader analysis; assay type: functional
Cryptococcus neoformans [25] = assay: Antifungal activity against Cryptococcus neoformans ATCC 32264 assessed as growth inhibition at 31.25 ug/mL after 48 hrs by microplate reader analysis; assay type: functional; settings: ATCC 32264, 48 h, read-out: GI; outline: as §5
Cryptococcus neoformans [26] = assay: Fungicidal activity against Cryptococcus neoformans ATCC 32264 after 48 hrs by agar plate dilution method; assay type: functional; settings: ATCC 32264, 48 h; outline: as §3
Candida albicans [27] = assay: Antifungal activity against Candida albicans ATCC 10231 after 24 hrs by microplate reader analysis; assay type: functional; settings: ATCC 10231, 24 h; outline: as §1
Candida albicans [28] = assay: Antifungal activity against Candida albicans ATCC 10231 assessed as growth inhibition at 31.25 ug/mL after 24 hrs by microplate reader analysis; assay type: functional; settings: ATCC 10231, 24 h, read-out: GI; outline: as §1
Candida tropicalis [29] = assay: Antifungal activity against Candida tropicalis assessed as growth inhibition at 31.25 ug/mL by microplate reader analysis; assay type: functional; settings: read-out: GI
Candida albicans [30] = assay: Fungicidal activity against Candida albicans ATCC 10231 after 48 hrs by agar plate dilution method; assay type: functional; settings: ATCC 10231, 48 h; outline: as §3
Cryptococcus neoformans [31] = assay: Antifungal activity against Cryptococcus neoformans ATCC 32264 assessed as growth inhibition at 7.8 ug/mL after 48 hrs by microplate reader analysis; assay type: functional; settings: ATCC 32264, 48 h, read-out: GI; outline: as §5
Cryptococcus neoformans [32] = assay: Antifungal activity against Cryptococcus neoformans ATCC 32264 after 48 hrs by NCCLS broth microdilution method; assay type: functional; settings: ATCC 32264, 48 h, read-out: MIC100; outline: as §4
Cryptococcus neoformans [33] = assay: Antifungal activity against Cryptococcus neoformans ATCC 32264 assessed as growth inhibition at 62.5 ug/mL after 48 hrs by microplate reader analysis; assay type: functional; settings: ATCC 32264, 48 h, read-out: GI; outline: as §5
Cryptococcus neoformans [34] = assay: Antifungal activity against Cryptococcus neoformans ATCC 32264 assessed as growth inhibition at 125 ug/mL after 48 hrs by microplate reader analysis; assay type: functional; settings: ATCC 32264, 48 h, read-out: GI; outline: as §5
Cryptococcus neoformans [35] = assay: Antifungal activity against Cryptococcus neoformans ATCC 32264 assessed as growth inhibition at 3.9 ug/mL after 48 hrs by microplate reader analysis; assay type: functional; settings: ATCC 32264, 48 h, read-out: GI; outline: as §5

## CCCCNc1nc(N)nc(OC)c1N=O
Candida albicans [1]
  inhibition of growth at 3.9 µg/mL: 20%
Nannizzia gypsea
  Activity: inactive
Candida albicans [2]
  inhibition of growth at 250 µg/mL: 100%
Candida albicans [3]
  inhibition of growth at 15.6 µg/mL: 86.2%
Candida tropicalis [4]
  MFC: 250 µg/mL (≈ 1110 µM)
Candida albicans [5]
  inhibition of growth at 7.8 µg/mL: 50.4%
Trichophyton rubrum [6]
  MIC: 250 µg/mL (≈ 1110 µM)
Aspergillus fumigatus
  Activity: inactive
Candida albicans [7]
  inhibition of growth at 125 µg/mL: 100%
Candida tropicalis [8]
  MIC: 62.5 µg/mL (≈ 277 µM)
Aspergillus flavus
  Activity: inactive
[9]
  MIC: 250 µg/mL (≈ 1110 µM)
Cryptococcus neoformans [10]
  MIC50: 7.8 µg/mL (≈ 34.6 µM)
[11]
  mortality at 96 h, 35 ug/mL: 0%
Candida tropicalis [12]
  inhibition of growth at 250 µg/mL: 100%
Candida albicans [13]
  inhibition of growth at 62.5 µg/mL: 100%
Cryptococcus neoformans [14]
  inhibition of growth at 250 µg/mL: 100%
Trichophyton rubrum [15]
  Activity: inactive
Candida tropicalis [16]
  inhibition of growth at 7.8 µg/mL: 57.7%
Candida tropicalis [17]
  inhibition of growth at 125 µg/mL: 100%
Cryptococcus neoformans [18]
  inhibition of growth at 15.6 µg/mL: 63.1%
Candida tropicalis [19]
  inhibition of growth at 15.6 µg/mL: 85.2%
Candida tropicalis [20]
  inhibition of growth at 3.9 µg/mL: 16.3%
[21]
  Activity: inactive
Candida tropicalis [22]
  inhibition of growth at 62.5 µg/mL: 100%
Candida albicans [23]
  MIC: 62.5 µg/mL (≈ 277 µM)
Aspergillus niger
  Activity: inactive
Candida tropicalis [24]
  MIC50: 7.8 µg/mL (≈ 34.6 µM)
Cryptococcus neoformans [25]
  inhibition of growth at 31.25 µg/mL: 75%
Cryptococcus neoformans [26]
  MFC: 250 µg/mL (≈ 1110 µM)
Candida albicans [27]
  MIC50: 7.8 µg/mL (≈ 34.6 µM)
Candida albicans [28]
  inhibition of growth at 31.25 µg/mL: 98.2%
Candida tropicalis [29]
  inhibition of growth at 31.25 µg/mL: 93.2%
Candida albicans [30]
  MFC: 250 µg/mL (≈ 1110 µM)
Cryptococcus neoformans [31]
  inhibition of growth at 7.8 µg/mL: 52.4%
Cryptococcus neoformans [32]
  MIC: 125 µg/mL (≈ 555 µM)
Cryptococcus neoformans [33]
  inhibition of growth at 62.5 µg/mL: 85.5%
Cryptococcus neoformans [34]
  inhibition of growth at 125 µg/mL: 100%
Cryptococcus neoformans [35]
  inhibition of growth at 3.9 µg/mL: 11.3%
